Measured values from different studies.
Lines come from different studies, so protocols differ.
LIMK2: LIM domain kinase 2 (LIMK2, Homo sapiens, UniProt P53671)
CNR2: Cannabinoid receptor 2 (CNR2, Homo sapiens, UniProt P34972)

| SMILES | target | assay | setting | endpoint | value |
| --- | --- | --- | --- | --- | --- |
| Cn1cc(-c2cc(F)cc(N3CCn4c(cc5c4CCCC5)C3=O)c2CO)cc(Nc2ccc(N3CCN(C4COC4)CC3)cn2)c1=O | LIMK2 | enzyme activity, inhibitor | 0.1 µM | inhibition | -3% |
| Cc1nn(C)cc1-c1nc2c(N3CCN(Cc4ccc(Cl)cc4)CC3)c(Cl)cnc2[nH]1 | Serine/threonine-protein kinase 35 (STK35, Homo sapiens, UniProt Q8TDR2) | binding, competition with immobilised ligand | 1 µM | remaining binding | 75% |
| Cn1cc(-c2cccc(N3CCc4c(sc5c4CC(C)(C)C5)C3=O)c2CO)cc(Nc2ccncn2)c1=O | LIMK2 | enzyme activity, inhibitor | 1 µM | inhibition | 6% |
| CCOC(=O)C(CC)(CCCSCCOCCOCCOCCNC(=O)OC(C)(C)C)NC(=O)c1ccc(C2CC2)c(Cc2ccc(F)cc2)n1 (stereo not shown) | CNR2 | cAMP, agonist | – | Emax | 91% |
| CCN(CC)CCCC[C@H](NC(=O)[C@H](CC(C)C)NC(=O)[C@H](C)NC(=O)[C@H](Cc1ccccc1)NC(=O)c1ccc(C(C)(C)C)cc1)C(=O)N[C@@H](CO)C(=O)OC | Bromodomain-containing protein 9 (BRD9, Homo sapiens, UniProt Q9H8M2) | thermal stability, DSF | 25 µM | ΔTm | 0.23 °C |
| CCOC(=O)[C@](CC)(CCC[S+]([O-])CCOCCOCCNC(=O)OC(C)(C)C)NC(=O)c1ccc(C2CC2)c(Cc2ccc(F)cc2)n1 (stereo partly shown) | CNR2 | cAMP, agonist | – | Emax | 93% |
| C#Cc1n[nH]c2c(-c3cn([C@@H](C)c4ccccn4)c(=O)[nH]c3=O)cc(F)cc12 | Serine/threonine-protein kinase haspin (HASPIN, Homo sapiens, UniProt Q8TF76) | enzyme activity, inhibitor | 0.1 µM | inhibition | 4.5% |
| O=C(N1CCCCC1Cc1ccccc1)n1cc(-c2ccc(-c3ccccc3)cc2)nn1 (stereo not shown) | Diacylglycerol lipase-alpha (Mus musculus, UniProt Q6WQJ1) | enzyme activity, inhibitor | – | kinact | 0.00133 s⁻¹ |
| Nc1ncc(-c2nc(N3CCOCC3)nc(N3CCOCC3)n2)c(C(F)F)n1 | Membrane-associated tyrosine- and threonine-specific cdc2-inhibitory kinase (PKMYT1, Homo sapiens, UniProt Q99640) | binding, competition with immobilised ligand | 10 µM | remaining binding | 98% |
| Nc1ccc2cccc(O)c2n1 | Methionyl-tRNA synthetase, putative (Trypanosoma brucei brucei, UniProt Q38C91) | thermal stability, DSF | 800 µM | ΔTm | 1.8 °C |
| O=C(O)C(F)(F)C(F)(F)C(F)(F)C(F)(F)C(F)(F)C(F)(F)C(F)(F)F | Solute carrier family 22 member 12 (SLC22A12, Homo sapiens, UniProt Q96S37) | transporter uptake, substrate | – | Km | 820 µM |
| COc1ncccc1-c1cnn2ccc(N3CCN(C(=O)OC(C)C)CC3)nc12 | Epithelial discoidin domain-containing receptor 1 (DDR1, Homo sapiens, UniProt Q08345) | binding, competition with immobilised ligand | 1 µM | remaining binding | 100% |
| COc1ccc(S(=O)(=O)N(CC(=O)NO)CC(C)C)cc1 | 72 kDa type IV collagenase (MMP2, Homo sapiens, UniProt P08253) | enzyme activity, inhibitor | 1 µM | inhibition | 100% |
